Results from ChEMBL document CHEMBL1129630, “Synthesis and structure-activity relationships of retinoid X receptor selective diaryl sulfide analogs of retinoic acid” (J Med Chem, 1996).

Legend:
Set-up in all cases: species or system Cercopithecidae
[1] = biological target: T1, Retinoic acid receptor beta (Homo sapiens, UniProt P10826); assay: Transcriptional activation of Retinoic acid receptor RAR beta
T1 sequence (P10826 whole entry): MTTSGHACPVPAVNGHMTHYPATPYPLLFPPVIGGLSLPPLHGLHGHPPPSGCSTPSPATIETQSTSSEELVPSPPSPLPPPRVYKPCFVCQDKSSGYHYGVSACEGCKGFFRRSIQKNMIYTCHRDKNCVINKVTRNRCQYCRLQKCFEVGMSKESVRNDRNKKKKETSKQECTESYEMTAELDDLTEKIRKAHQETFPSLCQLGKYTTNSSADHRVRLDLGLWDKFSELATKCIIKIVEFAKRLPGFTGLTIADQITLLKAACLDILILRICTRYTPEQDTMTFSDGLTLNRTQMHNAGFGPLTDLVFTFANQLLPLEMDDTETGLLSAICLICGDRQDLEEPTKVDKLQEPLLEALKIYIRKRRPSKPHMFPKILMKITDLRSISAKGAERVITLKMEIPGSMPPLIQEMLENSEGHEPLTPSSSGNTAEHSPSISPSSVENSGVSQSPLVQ
How it was run: (§1)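 CV-1 cells transiently cotransfected with the receptor construct and a reporter gene, with induced transcription measured. Activity is normalized to all-trans RA. EC50 is the concentration giving 50% of maximal observed response, from a single experiment in triplicate.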

[2] = biological target: T2, Retinoic acid receptor RXR-alpha (Homo sapiens, UniProt P19793); assay: Transcriptional activation of Retinoid X receptor RXR alpha
T2 sequence (P19793 whole entry): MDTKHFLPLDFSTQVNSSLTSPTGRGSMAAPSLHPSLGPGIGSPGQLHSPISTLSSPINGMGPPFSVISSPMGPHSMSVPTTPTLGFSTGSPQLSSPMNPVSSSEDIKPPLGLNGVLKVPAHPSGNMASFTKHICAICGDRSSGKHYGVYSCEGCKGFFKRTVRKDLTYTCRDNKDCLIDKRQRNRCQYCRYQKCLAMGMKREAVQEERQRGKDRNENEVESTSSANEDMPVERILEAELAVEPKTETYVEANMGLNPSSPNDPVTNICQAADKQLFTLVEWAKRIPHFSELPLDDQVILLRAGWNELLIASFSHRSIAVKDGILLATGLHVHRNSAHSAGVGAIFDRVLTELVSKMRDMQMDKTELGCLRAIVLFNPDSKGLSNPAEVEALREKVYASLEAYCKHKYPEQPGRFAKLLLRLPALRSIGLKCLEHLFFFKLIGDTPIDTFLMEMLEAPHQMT
How it was run: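 Transient cotransfection of CV-1 cells with the receptor gene construct plus a reporter gene, read as induced transcription. Activity normalized to all-trans RA. EC50 taken as the concentration giving 50% of the maximal observed response. Single experiment, triplicate determinations.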

[3] = biological target: T2, Retinoic acid receptor RXR-alpha; assay: Transcriptional activation of Retinoid X receptor RXR alpha;NA=not active; how it was run: as §1

EC50 [1]	EC50 [2]	EC50 [3]	Structure (SMILES)
570 nM	770 nM		CC1(C)CCC(C)(C)c2cc(Sc3ccc(C(=O)O)cc3)ccc21
		Not Active	Cc1cc2c(cc1[S+]([O-])c1ccc(C(=O)O)cc1)C(C)(C)CCC2(C)C (stereo not drawn)
